# From ChEMBL document CHEMBL3098043, “New insights into molecular recognition of 1,1-bisphosphonic acids by farnesyl diphosphate synthase” (Bioorg Med Chem, 2014)
# Experiments:
# Trypanosoma cruzi [1] = experiment: Antimicrobial activity against Trypanosoma cruzi; type: functional; conditions: read-out: ED50 (the source's name)
# [2] = Cytotoxicity against hTerT cells; type: cell-based; conditions: human
# In short: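 Toxicity toward hTerT host cells was judged by visual inspection during the tachyzoite growth assay. Cells were in DMEM-HG with 1% FBS at 37 °C, 5% CO2.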
# Toxoplasma gondii [3] = experiment: Antimicrobial activity against Toxoplasma gondii tachyzoites expressing red fluorescence protein infected in hTerT cells measured daily by fluorescence assay; type: functional; conditions: read-out: ED50 (the source's name)
# In short: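 Tachyzoites expressing red fluorescent protein, maintained in hTerT cells in DMEM-HG with 1% FBS, 2 mM glutamine, 1 mM pyruvate, 37 °C, 5% CO2. Confluent hTerT monolayers infected with 10^4 filtered, needle-passed tachyzoites/well. Drugs serially diluted in the same medium. Fluorescence read daily from the bottom (ex 510, em 540 nm).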
# Vero [4] = experiment: Cytotoxicity against african green monkey Vero cells at 25 uM; type: cell-based; conditions: chlorocebus sabaeus
# In short: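 Host-cell toxicity toward irradiated, T. cruzi-infected Vero cells was judged by visual inspection during the amastigote assay. Drugs went up to 25 μM in RPMI with 10% FBS at 35 °C, 7% CO2, over 3 days.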
# Trypanosoma cruzi [5] = experiment: Antimicrobial activity against Trypanosoma cruzi CL amastigotes infected in african green monkey Vero cells measured on day 3 by fluorescence assay; type: functional; conditions: 72 h, read-out: ED50 (the source's name)
# In short: (§1)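 Vero cells were gamma-irradiated (2,000 Rads), seeded at 3.4×10^4/well in RPMI with 10% FBS, and incubated overnight at 35 °C, 7% CO2. […] Compounds were given in serial dilutions (1.56–25 μM), each in quadruplicate, with benznidazole (0.39–6.25 μM) as reference. Fluorescence was read on day 3 post-infection, and IC50 was obtained by non-linear regression.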
# [6] = […]; design: species or system Trypanosoma cruzi
# Trypanosoma cruzi [7] = experiment: Antimicrobial activity against Trypanosoma cruzi amastigotes; type: functional; conditions: read-out: ED50 (the source's name); in short: as §1
# Trypanosoma cruzi [8] = experiment: Ratio of compound activity to WC-9 activity for Trypanosoma cruzi amastigotes; type: functional
# [9] = target: T1, Farnesyl diphosphate synthase (Toxoplasma gondii, UniProt Q197X6); experiment: Inhibition of Toxoplasma gondii FPPS
# T1 sequence (Q197X6 whole entry): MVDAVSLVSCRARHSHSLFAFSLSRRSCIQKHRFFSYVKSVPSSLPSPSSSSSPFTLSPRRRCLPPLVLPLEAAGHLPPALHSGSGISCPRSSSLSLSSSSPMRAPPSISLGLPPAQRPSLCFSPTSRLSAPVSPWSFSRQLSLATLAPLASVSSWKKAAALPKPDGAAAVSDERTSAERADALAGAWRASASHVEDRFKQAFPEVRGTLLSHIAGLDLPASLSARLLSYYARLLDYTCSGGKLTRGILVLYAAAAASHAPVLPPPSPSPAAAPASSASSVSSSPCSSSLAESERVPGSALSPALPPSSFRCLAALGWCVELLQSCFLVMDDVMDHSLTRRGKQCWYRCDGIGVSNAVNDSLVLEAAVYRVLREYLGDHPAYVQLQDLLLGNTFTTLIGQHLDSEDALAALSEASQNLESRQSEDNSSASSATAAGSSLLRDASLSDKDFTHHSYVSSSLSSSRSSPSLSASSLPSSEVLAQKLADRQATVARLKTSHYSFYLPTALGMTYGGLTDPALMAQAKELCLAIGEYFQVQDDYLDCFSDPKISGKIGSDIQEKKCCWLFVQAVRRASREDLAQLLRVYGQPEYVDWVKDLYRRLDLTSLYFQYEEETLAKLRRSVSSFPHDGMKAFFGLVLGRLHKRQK
# Vero [10] = experiment: Cytotoxicity against african green monkey Vero cells at 10 uM; type: cell-based; conditions: chlorocebus sabaeus
# Trypanosoma cruzi [11] = experiment: Antimicrobial activity against Trypanosoma cruzi CL amastigotes infected in african green monkey Vero cells at 10 uM measured on day 3 by fluorescence assay; type: functional; conditions: 72 h
# In short: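 Vero host cells, gamma-irradiated (2,000 Rads), seeded at 3.4×10^4/well in RPMI with 10% FBS and incubated overnight at 35 °C, 7% CO2. […] Compounds were added in RPMI, in quadruplicate, with no-parasite background and no-drug controls. Fluorescence was read at day 3 post-infection.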
# Toxoplasma gondii [12] = experiment: Antimicrobial activity against Toxoplasma gondii tachyzoites expressing red fluorescence protein infected in hTerT cells at 10 uM measured daily by fluorescence assay; type: functional
SMILES,Activity [2],EC50 (Toxoplasma gondii [3]),Activity (Vero [4]),EC50 (Trypanosoma cruzi [5]),IC50 [6],IC50 [9],also measured
CCCCCCCCCCCCNCC(P(=O)(O)O)P(=O)(O)O,–,–,–,–,–,–,EC50 (Trypanosoma cruzi [1]): 0.67 µM
CCCCCCCNCC(O)(P(=O)(O)O)P(=O)(O)O,Non-toxic,≥ 10 µM,Non-toxic,> 20 µM,> 10 µM,–,–
CCCCCCNCC(P(=O)(O)O)P(=O)(O)O,–,–,–,–,–,–,EC50 (Trypanosoma cruzi [7]): 0.84 µM; Ratio (Trypanosoma cruzi [8]): 15
CCCCCCCCC(F)(P(=O)(O)O)P(=O)(O)O,–,–,–,–,–,0.035 µM,–
CCCCCCCCCC(F)(P(=O)(O)O)P(=O)(O)O,–,–,–,–,–,0.06 µM,–
CCCCCNCC(O)(P(=O)(O)O)P(=O)(O)O,Non-toxic,> 10 µM,Non-toxic,> 20 µM,> 10 µM,0.067 µM,–
CCCCCCNCC(O)(P(=O)(O)O)P(=O)(O)O,Non-toxic,4.68 µM,Non-toxic,> 20 µM,> 10 µM,0.051 µM,–
CCCCCCCCNCC(O)(P(=O)(O)O)P(=O)(O)O,Non-toxic,2 µM,Non-toxic,–,> 10 µM,0.039 µM,Activity (Vero [10]): Toxic; inhibition at 10 µM (Trypanosoma cruzi [11]): 46%
CCCCCCCCCCNCC(O)(P(=O)(O)O)P(=O)(O)O,Non-toxic,–,Non-toxic,–,> 10 µM,0.125 µM,inhibition at 10 µM (Toxoplasma gondii [12]): 14.9%; inhibition at 10 µM (Trypanosoma cruzi [11]): 42%
O=C(Cn1ccnc1[N+](=O)[O-])NCc1ccccc1 [BENZNIDAZOLE],–,–,–,1.44 µM,–,–,EC50 (Trypanosoma cruzi [1]): 2.77 µM
O=P(O)(O)C(O)(Cc1cccnc1)P(=O)(O)O [RISEDRONIC ACID],–,2.4 µM,–,–,–,–,–
